Experimental data taken from ChEMBL document CHEMBL3875231, “From Dynamic Combinatorial Chemistry to in Vivo Evaluation of Reversible and Irreversible Myeloperoxidase Inhibitors” (ACS Med Chem Lett, 2017).
Calls of active or inactive are those of the source. The calls are words filed in the database; no cut-off is given here.

Experiments:
Myeloperoxidase [1] = target: T1, Myeloperoxidase (Homo sapiens, UniProt P05164); assay: (§1) Inhibition of human MPO
T1 sequence (P05164 whole entry): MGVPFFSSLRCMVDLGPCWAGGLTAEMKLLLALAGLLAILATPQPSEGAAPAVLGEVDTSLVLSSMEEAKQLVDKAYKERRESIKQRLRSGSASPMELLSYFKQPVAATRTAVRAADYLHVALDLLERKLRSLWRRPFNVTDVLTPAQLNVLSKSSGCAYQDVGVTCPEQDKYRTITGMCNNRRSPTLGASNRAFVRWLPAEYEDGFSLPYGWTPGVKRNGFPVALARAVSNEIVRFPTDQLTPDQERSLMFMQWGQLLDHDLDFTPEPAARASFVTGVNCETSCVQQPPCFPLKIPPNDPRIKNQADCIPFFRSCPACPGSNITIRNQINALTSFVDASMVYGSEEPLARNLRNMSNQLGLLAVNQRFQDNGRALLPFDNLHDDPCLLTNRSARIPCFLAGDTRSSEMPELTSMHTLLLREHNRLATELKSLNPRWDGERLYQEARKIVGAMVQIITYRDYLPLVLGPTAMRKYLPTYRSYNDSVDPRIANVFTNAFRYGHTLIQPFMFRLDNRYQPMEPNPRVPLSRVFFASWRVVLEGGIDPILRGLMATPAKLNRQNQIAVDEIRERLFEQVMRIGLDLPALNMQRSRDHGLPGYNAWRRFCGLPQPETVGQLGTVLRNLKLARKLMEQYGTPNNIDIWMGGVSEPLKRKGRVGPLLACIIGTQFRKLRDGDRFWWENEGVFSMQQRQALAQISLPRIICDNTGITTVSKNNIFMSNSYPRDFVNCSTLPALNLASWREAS

[2] = target: T2, Myeloperoxidase (Homo sapiens) (UniProt P05164); assay: Inhibition of human MPO assessed as residual activity in presence of H2O2; design: concentration or dose not given beside the values
T2 sequence (whole entry): T1 sequence (P05164 whole entry)
In short: (§2)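 Ligand and MPO were mixed with or without H2O2, then diluted 100-fold, and the residual enzymatic activity was measured. An H2O2-alone mixture served as control.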

[3] = target: T2, Myeloperoxidase (Homo sapiens); assay: Inhibition of human MPO assessed as residual activity in absence of […]; design: concentration or dose not given beside the values; in short: as §2
[4] = target: T2, Myeloperoxidase (Homo sapiens); assay: as §1; design: concentration or dose not given beside the values; conditions: concentration not given here
[5] = target: T2, Myeloperoxidase (Homo sapiens); assay: Irreversible inhibition of human MPO in presence of H2O2 by stopped-flow method
[6] = target: T2, Myeloperoxidase (Homo sapiens); assay: Inhibition of human MPO assessed as rate constant for reduction of PorFe(4)=O to PorFe(4)-OH in presence of H2O2 by stopped-flow method
Rattus norvegicus [7] = assay: Ex vivo inhibition of MPO activity in peritoneal exudate of Wistar albino rat model of carrageenan-induced inflammation assessed as reduction in H2O2-dependent oxidation of TMB at 10 mg/kg, iv measured after 24 hrs; type: functional, organism-based
In short: (§3)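 Male Wistar Han rats had inflammation induced by intraperitoneal carrageenan, then received ligand at 10 mg/kg intravenously. Peritoneal liquid was collected. MPO concentration was measured at 24 h, and MPO activity at 24 h and at 48 h after drug administration. Comparators were carrageenan-only rats and reference rats not treated with carrageenan.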

[8] = target: T2, Myeloperoxidase (Homo sapiens); assay: Inhibition of human MPO assessed as soret band formation at 429 nanometer in presence of H2O2 by stopped-flow method
[9] = target: T2, Myeloperoxidase (Homo sapiens); assay: Reversible inhibition of human MPO assessed as rate constant for reduction of PorFe(4)-OH to ferric MPO in presence of H2O2 by stopped-flow method
Myeloperoxidase [10] = target: T1, Myeloperoxidase; assay: Irreversible inhibition of MPO (unknown origin)
In short: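 MPO was preincubated with ligand, with or without H2O2, alongside an H2O2-alone control. The mixture was then diluted 100-fold, residual enzymatic activity was measured, and inactivation was expressed as percent loss of activity.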

Rattus norvegicus [11] = assay: Ex vivo inhibition of MPO activity in peritoneal exudate of Wistar albino rat model of carrageenan-induced inflammation assessed as reduction in H2O2-dependent oxidation of TMB at 10 mg/kg, iv measured after 48 hrs; type: functional, organism-based; in short: as §3
Rattus norvegicus [12] = assay: Anti-inflammatory activity in Wistar albino rat assessed as inhibition of carrageenan-induced MPO release at 10 mg/kg, iv measured after 24 hrs by ELISA; type: functional, organism-based; in short: as §3

| Structure (SMILES) | IC50 (Myeloperoxidase [1]) [nM] | Activity [2] [%] | Activity [3] [%] | inhibition [4] [%] | inhibition [5] | K [6] [×10⁵ /M/s] | inhibition (Rattus norvegicus [7]) | inhibition [8] | K [9] [M⁻¹ s⁻¹] | IC50 (Myeloperoxidase [10]) [nM] | inhibition (Rattus norvegicus [11]) | inhibition (Rattus norvegicus [12]) |
| --- | --- | --- | --- | --- | --- | --- | --- | --- | --- | --- | --- | --- |
| OC/C=N/Nc1ccc(F)cc1 | > 5000 | 97 | 107 | – | – | – | – | – | – | – | – | – |
| COc1cc(/C=N/Nc2ccc(F)cc2)ccc1O | 1200 | 98 | 89 | 82 | – | – | – | – | – | – | – | – |
| NNc1ccc(F)cc1 | > 5000 | 98 | 103 | 61 | – | – | – | – | – | – | – | – |
| CN(C)c1ccc(/C=N/Nc2ccc(F)cc2)cc1 | 3100 | 84 | 87 | 100 | – | – | – | – | – | – | – | – |
| Cc1ccc(NN)cc1 | – | – | – | 61 | – | – | – | – | – | – | – | – |
| COc1cc(/C=N/Nc2nncc3ccccc23)ccc1O | 340 | 22 | 87 | 82 | Active | 2.8 | – | – | – | – | – | – |
| CN(C)c1ccc(/C=N/Nc2nncc3ccccc23)cc1 | 80 | 92 | 93 | 100 | – | 7.1 | Active | Active | 89.3 | – | – | – |
| COc1ccc(/C=N/Nc2ccc(F)cc2)cc1O | 1130 | 92 | 81 | 91 | – | – | – | – | – | – | – | – |
| NNc1nncc2ccccc12 [HYDRALAZINE] | 900 | 19 | 92 | 61 | – | 7.1 | – | – | – | 900 | – | – |
| O=C(N/N=C/CO)c1ccncc1 | > 5000 | 94 | 100 | – | – | – | – | – | – | – | – | – |
| NNC(=O)c1ccncc1 [ISONIAZID] | 4700 | 64 | 98 | 61 | – | – | – | – | – | 5000 | – | – |
| COc1cc(/C=N/NC(=O)c2ccncc2)ccc1O [FTIVAZIDE] | 460 | 91 | 96 | 82 | – | – | – | – | – | – | – | – |
| COc1ccc(/C=N/Nc2nncc3ccccc23)cc1O | 150 | 25 | 93 | 91 | – | – | Active | – | – | – | Active | Active |
| OC/C=N/Nc1nncc2ccccc12 | 110 | 18 | 82 | – | Active | 3.3 | Active | – | – | – | Active | – |
| CN(C)c1ccc(/C=N/NC(=O)c2ccncc2)cc1 [N'-(4-DIMETHYLAMINOBENZYLIDENE)ISONICOTINOHYDRAZIDE] | 1620 | 93 | 91 | 100 | – | – | – | – | – | – | – | – |
| COc1ccc(/C=N/NC(=O)c2ccncc2)cc1O | 430 | 87 | 88 | 91 | – | – | – | – | – | – | – | – |
| NNc1cccc2ccccc12 | – | – | – | 61 | – | – | – | – | – | – | – | – |
